Some results are limits rather than exact numbers.

The results in this text go back to ChEMBL document CHEMBL1127827, “In vivo inhibition of cathepsin B by peptidyl (acyloxy)methyl ketones” (J Med Chem, 1994).

Data set [1] concerns Rattus norvegicus. Put plainly: Percentage of control was measured on rat liver cathepsin B by a single intraperitoneal dose of 10 mg/kg. In kind it is functional. The method, boiled down:
(§1)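 Female Lewis rats, single intraperitoneal dose as CMC suspension; livers removed 4-5 h postdose, frozen homogenate supernatant assayed fluorimetrically with Z-Arg-Arg-NMec in 0.1 M KH2PO4 pH 6.0, 1 mM EDTA, 1 mM DTT, 37 °C 30 min; protein-normalized activity as % of CMC control; two dilutions in triplicate per animal, 4-5 animals per group.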

The target in data set [2] is Cathepsin B (Bos taurus) (UniProt P07688). Description: Rate of cathepsin B inactivation in vitro in bovine spleen. The data set is classed as tissue-based. The procedure, abridged: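 Purified bovine spleen cathepsin B; continuous fluorometric assay in 0.1 M potassium phosphate, 1.25 mM EDTA, 1 mM dithiothreitol, pH 6.0, 25 °C; second-order inactivation rate constant k/K (M-1 s-1) determined.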

Data set [3] concerns Rattus norvegicus. Put plainly: Percentage of control was measured on rat liver cathepsin B by a single intraperitoneal dose.(dose =10 mg/kg). In kind it is functional. The method, boiled down: as §1
The test system of data set [4] is Rattus norvegicus. Description: Percentage of control was measured on rat liver cathepsin B by a single oral dose.(dose =50 mg/kg). The data set is classed as functional. The procedure, abridged: (§2)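 Rats dosed once by gavage with compound suspended in CMC; livers taken 4-5 h postdose, frozen, homogenized and centrifuged; supernatant cathepsin B activity read with Z-Arg-Arg-NMec at pH 6.0, 37 °C, 30 min, quenched with chloroacetate/acetate pH 4.3; specific activity given as % of vehicle control, two dilutions in triplicate, 4-5 animals per group.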

Data set [5] concerns Rattus norvegicus. Put plainly: Percentage of control was measured on rat liver cathepsin B by a single oral dose of 50 mg/kg. In kind it is functional. The method, boiled down:
as §2

The test system of data set [6] is Rattus norvegicus. Description: ED50 value was determined for rat skeletal muscle at 20h postdose by subcutaneous administration. In kind it is functional. The following applies: Muscle tissue, sc. The procedure, abridged:
(§3)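 Female Lewis rats (150-200 g, usually four per group), single subcutaneous dose suspended in CMC; heart, liver or skeletal muscle harvested 20 h postdose, frozen in liquid nitrogen, homogenized, clarified at 15000g. Cathepsin B measured as Z-Arg-Arg-NMec (20 μM solution) hydrolysis, pH 6.0, 37 °C 30 min, fluorescence ex 340/em 460; specific activity as % of vehicle control; ED50 from dose-response.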

For data set [7], the system named is Rattus norvegicus. Put plainly: Percent inhibition was measured on rat heart cathepsin B by a single subcutaneous dose of 20 mg/kg.
A short description of data set [8]: Half-life measured in rat plasma.
The subject of data set [9] is Rattus norvegicus. Put plainly: ED50 value was determined for rat liver at 20h postdose by subcutaneous administration. In kind it is functional. The following applies: sc. The method, boiled down: as §3
The nature of data set [10]: Half-life measured in in vitro Cathepsin B assay in human plasma. In kind it is ADME, cell-free.
In data set [11] the test system is Rattus norvegicus. Put plainly: Percent inhibition was measured on rat skeletal tissue cathepsin B by a single subcutaneous dose of 20 mg/kg.
The test system of data set [12] is Rattus norvegicus. Description: Percent inhibition was measured on rat pancreas cathepsin B by a single subcutaneous dose of 20 mg/kg.
The subject of data set [13] is Rattus norvegicus. Description: Percent inhibition was measured on rat liver cathepsin B by a single subcutaneous dose of 20 mg/kg.
The subject of data set [14] is Rattus norvegicus. Description: ED50 value was determined for rat heart at 20h postdose by subcutaneous administration. In kind it is functional. The following applies: sc. The method, boiled down:
as §3

Data set [15] concerns Rattus norvegicus. Description: Percent inhibition was measured on rat spleen cathepsin B by a single subcutaneous dose of 20 mg/kg.
For data set [16], the system named is Rattus norvegicus. Put plainly: Percentage of control was measured on rat liver cathepsin B by a single intraperitoneal dose.(dose =100 mg/kg). The data set is classed as functional. The procedure, abridged:
as §1

For data set [17], the system named is Rattus norvegicus. Description: Percentage of control was measured on rat liver cathepsin B by a single oral dose.(dose =100 mg/kg). The data set is classed as functional. The procedure, abridged:
as §2

Turning to `CC(C)C[C@H](NC(=O)[C@H]1O[C@@H]1C(=O)O)C(=O)NCCCCN=C(N)N` [E-64], the Control in data set [1] is 24%.

`Cc1cc(C)c(C(=O)OCC(=O)[C@@H](C)NC(=O)[C@H](Cc2ccccc2)NC(=O)CCC(=O)O)c(C)c1`: in data set [2], the k/K was found to be 1000 M⁻¹ s⁻¹. Further, the Control in data set [3] is 23%; in [4], 31%.

Consider `Cc1c(C)c(C(=O)OCC(=O)[C@H](C)NC(=O)[C@H](Cc2ccccc2)NC(=O)OCc2ccccc2)c(C)c(C)c1C(=O)O`, for which the Control amounted to 79% in [5] and 53% in [1]. This molecule also yielded a k/K in [2] of 63000 M⁻¹ s⁻¹.

In the case of `Cc1cc(C)c(C(=O)OCC(=O)CNC(=O)[C@H](Cc2ccccc2)NC(=O)CCC(=O)O)c(C)c1`, in data set [5], the Control was 49%. Moreover, the k/K in data set [2] worked out at 700 M⁻¹ s⁻¹.

Regarding `COc1ccc(C[C@H](NC(=O)OCc2ccccc2)C(=O)N[C@@H](CCCCN)C(=O)COC(=O)c2c(C)cc(C)cc2C)cc1.O=C(O)C(F)(F)F`, the Control in data set [5] is recorded as 30%. The k/K in data set [2] amounted to 170000 M⁻¹ s⁻¹.

Turning to `Cc1cc(C)c(C(=O)OCC(=O)CNC(=O)[C@H](Cc2ccccc2)NC(=O)OCc2ccccc2)c(C)c1`, the k/K in [2] worked out at 9900 M⁻¹ s⁻¹. The same molecule came in with a Control in [4] of 29%.

Broadly, the ED50 is the midpoint of the dose-response relation. Low values mean greater potency, high ones weaker potency. As a reminder, the half-life is the time needed for the level to fall by half in the phase considered. A higher half-life goes with slow loss. For `Cc1cc(C)c(C(=O)OCC(=O)[C@H](CCCCN)NC(=O)[C@H](Cc2ccccc2)NC(=O)OCc2ccccc2)c(C)c1.Cl`, the figures for the ED50 in data set [6], in data set [9] and in data set [14] were 1 mg/kg, 2.4 mg/kg and around 0.1 mg/kg, respectively. Besides, the Control in data set [5] amounted to 11%; in data set [1], 4%. Besides, the Inhibition % worked out at 94% in [7]; 72% in [11]; 96% in [12]; 96% in [13]; 98% in data set [15]. The values for the half-life in [8] and in data set [10] were 1.6 h and above 33 h, respectively. This molecule also yielded a k/K in [2] of 230000 M⁻¹ s⁻¹.

As to `CC(NC(=O)[C@H](Cc1ccccc1)NC(=O)OCc1ccccc1)C(=O)CF` (some centres not stated), in data set [5], the Control was found to be 7%. The k/K in data set [2] was 21000 M⁻¹ s⁻¹.

As to `Cc1cc(C)c(C(=O)OCC(=O)[C@@H](C)NC(=O)[C@H](Cc2ccccc2)NC(=O)OCc2ccccc2)c(C)c1`, the k/K in [2] turned out to be 14000 M⁻¹ s⁻¹. Also, the Control in data set [16] stood at 69%; in data set [17] it was 78%.

`COC(=O)CCC(=O)N[C@@H](Cc1ccccc1)C(=O)N[C@H](C)C(=O)COC(=O)c1c(C)cc(C)cc1C` yielded a k/K in data set [2] of 4000 M⁻¹ s⁻¹. Besides, the figures for the Control in [3] and in data set [4] were 38% and 50%, respectively.

With `Cc1cc(C)c(C(=O)OCC(=O)[C@@H](C)NC(=O)[C@H](Cc2ccccc2)NC(=O)c2ccc(C(=O)NS(=O)(=O)c3ccccc3)cc2)c(C)c1`, in data set [2], the k/K turned out to be 2500 M⁻¹ s⁻¹. The Control in [3] is 68%; in [4], 62%.
